Reference: ChEMBL document CHEMBL4371012, “Development of Macrocyclic Peptides Containing Epoxyketone with Oral Availability as Proteasome Inhibitors” (J Med Chem, 2018)
Activity calls are given as the source filed them. The rule behind the calls is not given here.

Assays:
[1] = target: T1, Proteasome Macropain subunit MB1 (Homo sapiens, UniProt P28074); experiment: Inhibition of human 20S proteasome chymotrypsin-like activity using Suc-Leu-Leu-Val-Tyr-AMC as substrate pretreated for 15 mins followed by substrate addition by fluorescence assay
T1 sequence (P28074 whole entry): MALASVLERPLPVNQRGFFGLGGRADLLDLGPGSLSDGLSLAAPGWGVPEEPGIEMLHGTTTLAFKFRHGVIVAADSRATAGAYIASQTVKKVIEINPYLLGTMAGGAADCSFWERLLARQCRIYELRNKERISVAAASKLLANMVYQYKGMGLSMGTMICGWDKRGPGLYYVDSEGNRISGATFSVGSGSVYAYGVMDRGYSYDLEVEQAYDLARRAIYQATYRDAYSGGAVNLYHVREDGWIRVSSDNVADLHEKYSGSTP

RPMI-8226 = experiment: Antiproliferative activity against human RPMI8226 cells after 72 hrs by MTS assay; assay type: functional, cell-based; details: RPMI-8226, 72 h
MM1.S = experiment: Antiproliferative activity against human MM1S cells after 72 hrs by MTS assay; assay type: functional, cell-based
MV4-11 = experiment: Antiproliferative activity against human MV4-11 cells after 72 hrs by MTS assay; assay type: functional, cell-based; details: MV4-11, 72 h
[2] = Volume of distribution at steady state in ICR mouse at 5 mg/kg, iv by LC-MS/MS analysis; assay type: ADME, organism-based; details: in vivo, read-out: Vdss
[3] = Half life in ICR mouse at 5 mg/kg, iv by LC-MS/MS analysis; assay type: ADME, organism-based; details: in vivo
[4] = Oral bioavailability in ICR mouse at 25 mg/kg via gavage by LC-MS/MS analysis; assay type: ADME, organism-based; details: in vivo
[5] = Cmax in ICR mouse at 25 mg/kg, po via gavage by LC-MS/MS analysis; assay type: ADME, organism-based; set-up: dose 25 mg/kg, route oral; details: in vivo
[6] = Tmax in ICR mouse at 25 mg/kg, po via gavage by LC-MS/MS analysis; assay type: ADME, organism-based; details: in vivo
[7] = AUC (0 to t) in ICR mouse at 5 mg/kg, iv after 1 hr by LC-MS/MS analysis; assay type: ADME, organism-based; set-up: time < 1 hr, dose 5 mg/kg, route intravenous; details: in vivo
[8] = Clearance in ICR mouse at 5 mg/kg, iv by LC-MS/MS analysis; assay type: ADME, organism-based; details: in vivo
[9] = AUC (0 to t) in ICR mouse at 25 mg/kg, po via gavage after 1 hr by LC-MS/MS analysis; assay type: ADME, organism-based; set-up: time < 1 hr, dose 25 mg/kg, route oral; details: in vivo
Mus musculus = experiment: In vivo inhibition of 20S proteasome chymotrypsin-like activity in Balb/c mouse blood at 30 mg/kg, po measured at 2 to 24 hrs post dose using LLVY-AMC as substrate by fluorescence assay; assay type: functional, organism-based
In short: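 BALB/c mice dosed orally in 0.5% CMC-Na vehicle. Blood was sampled at 2 and 24 h after dosing for proteasome chymotrypsin-like activity.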

[10] = Metabolic stability in mouse liver microsomes assessed as parent compound remaining at 100 uM after 30 mins by LC-MS/MS analysis; assay type: ADME, Microsome; details: read-out: Stability
In short: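 After the microsomal incubation, the clear supernatant was analysed by ESI LC-MS. The read-out was the relative peak area of each parent compound.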

[11] = Metabolic stability in mouse liver microsomes assessed as parent compound remaining at 100 uM after 5 mins by LC-MS/MS analysis; assay type: ADME, Microsome; details: read-out: Stability

SMILES | IC50 [1] [nM] | IC50 (RPMI-8226) [nM] | IC50 (MM1.S) [nM] | IC50 (MV4-11) [nM] | other results
COC[C@@H]1NC(=O)c2ccccc2OCCCCCCCCOC[C@@H](C(=O)N[C@@H](Cc2ccccc2)C(=O)[C@@]2(C)CO2)NC1=O | 346 |  |  |  | 
COC[C@@H]1NC(=O)c2cccc(c2)OCCCCCCCCOC[C@@H](C(=O)N[C@@H](Cc2ccccc2)C(=O)[C@@]2(C)CO2)NC1=O | 51 | 32 | 11 |  | 
COC[C@@H]1NC(=O)c2cccnc2OCCCCCCOC[C@@H](C(=O)N[C@@H](Cc2ccccc2)C(=O)[C@@]2(C)CO2)NC1=O | 232 |  |  |  | 
COC[C@@H]1NC(=O)c2cccc(F)c2OCCCCCCOC[C@@H](C(=O)N[C@@H](Cc2ccccc2)C(=O)[C@@]2(C)CO2)NC1=O | 25 | 10 | 3 | 9 | 
COC[C@@H]1NC(=O)c2ccccc2OCCCCCOC[C@@H](C(=O)N[C@@H](Cc2ccccc2)C(=O)[C@@]2(C)CO2)NC1=O | 21 | 74 | 29 | 13 | 
COC[C@@H]1NC(=O)c2sc(C)nc2OCCCCCCOC[C@@H](C(=O)N[C@@H](Cc2ccccc2)C(=O)[C@@]2(C)CO2)NC1=O | 392 | > 100 | 65 | 36 | 
COC[C@H](NC(=O)c1cnc(C)s1)C(=O)N[C@@H](COC)C(=O)N[C@@H](Cc1ccccc1)C(=O)[C@@]1(C)CO1 [OPROZOMIB] |  | 19 | 9 | 28 | Vd [2]: 0.51 L/kg; half-life [3]: 2.4 min; bioavailability [4]: 5.61%; Cmax [5]: 261 ng/mL; Tmax [6]: 13.2 min; AUC(0-t) at 1 h [7]: 506 ng·h/mL; clearance [8]: 164 mL/min/kg; AUC(0-t) at 1 h [9]: 142 ng·h/mL; inhibition (Mus musculus): Active; remaining at 0.5 h, 100 µM [10]: 60%
COC[C@@H]1NC(=O)c2sccc2OCCCCCCOC[C@@H](C(=O)N[C@@H](Cc2ccccc2)C(=O)[C@@]2(C)CO2)NC1=O | 257 | 128 | 63 | 131 | 
COC[C@@H]1NC(=O)c2ccc(OC)cc2OCCCCCCOC[C@@H](C(=O)N[C@@H](Cc2ccccc2)C(=O)[C@@]2(C)CO2)NC1=O | 253 | > 100 | 43 |  | 
COC[C@@H]1NC(=O)c2cnn(C)c2OCCCCCCOC[C@@H](C(=O)N[C@@H](Cc2ccccc2)C(=O)[C@@]2(C)CO2)NC1=O | 32 | 20 | 6 | 4 | remaining at 0.5 h, 100 µM [10]: 63%
COC[C@@H]1NC(=O)c2ccc(Cl)cc2OCCCCCCOC[C@@H](C(=O)N[C@@H](Cc2ccccc2)C(=O)[C@@]2(C)CO2)NC1=O | 100 | > 100 | 43 | 26 | 
COC[C@@H]1NC(=O)c2cccn2CCCCCCOC[C@@H](C(=O)N[C@@H](Cc2ccccc2)C(=O)[C@@]2(C)CO2)NC1=O | 14 | 13 | 4 | 11 | remaining at 5 min, 100 µM [11]: < 5%
COC[C@@H]1NC(=O)c2ccccc2OCCCCOC[C@@H](C(=O)N[C@@H](Cc2ccccc2)C(=O)[C@@]2(C)CO2)NC1=O | 36 | > 100 | 65 | 49 | 
COC[C@@H]1NC(=O)c2ccccc2OCCOCCOC[C@@H](C(=O)N[C@@H](Cc2ccccc2)C(=O)[C@@]2(C)CO2)NC1=O | 116 | 55 | 12 | 33 | 
COC[C@@H]1NC(=O)c2ccccc2OCCCCCCCC[C@@H](C(=O)N[C@@H](Cc2ccccc2)C(=O)[C@@]2(C)CO2)NC1=O | 35 | 120 | 137 | 72 | 
COC[C@@H]1NC(=O)c2ccccc2OCCOCCOCCOC[C@@H](C(=O)N[C@@H](Cc2ccccc2)C(=O)[C@@]2(C)CO2)NC1=O | 370 | 82 | 43 | 130 | 
COC[C@@H]1NC(=O)c2cnn(C)c2CCCCCCOC[C@@H](C(=O)N[C@@H](Cc2ccccc2)C(=O)[C@@]2(C)CO2)NC1=O | 20 | 3 | 2 | 3 | remaining at 0.5 h, 100 µM [10]: 48%
COC[C@@H]1NC(=O)c2cc(Cl)ccc2OCCCCCCOC[C@@H](C(=O)N[C@@H](Cc2ccccc2)C(=O)[C@@]2(C)CO2)NC1=O | 436 |  |  |  | remaining at 5 min, 100 µM [11]: < 5%
COC[C@@H]1NC(=O)c2ncccc2OCCCCCCOC[C@@H](C(=O)N[C@@H](Cc2ccccc2)C(=O)[C@@]2(C)CO2)NC1=O | 248 | > 100 | 37 |  | 
COC[C@@H]1NC(=O)c2ccccc2OCCCCCCC[C@@H](C(=O)N[C@@H](Cc2ccccc2)C(=O)[C@@]2(C)CO2)NC1=O | 14 | 73 | 32 | 66 | 
COC[C@@H]1NC(=O)c2ccc(C)cc2OCCCCCCOC[C@@H](C(=O)N[C@@H](Cc2ccccc2)C(=O)[C@@]2(C)CO2)NC1=O | 162 | > 100 | 53 |  | 
COC[C@@H]1NC(=O)c2ccnn2CCCCCCCOC[C@@H](C(=O)N[C@@H](Cc2ccccc2)C(=O)[C@@]2(C)CO2)NC1=O | 25 | 5 | 2 | 5 | 
COC[C@@H]1NC(=O)c2ccc(F)cc2OCCCCCCOC[C@@H](C(=O)N[C@@H](Cc2ccccc2)C(=O)[C@@]2(C)CO2)NC1=O | 205 | > 100 | 69 |  | 
COC[C@@H]1NC(=O)c2ccccc2OCCCCCCCOC[C@@H](C(=O)N[C@@H](Cc2ccccc2)C(=O)[C@@]2(C)CO2)NC1=O | 63 | > 100 | 78 | 39 | 
COC[C@@H]1NC(=O)[C@@H]2CCCN2C(=O)CCCCCOC[C@@H](C(=O)N[C@@H](Cc2ccccc2)C(=O)[C@@]2(C)CO2)NC1=O | 352 | 350 | 172 | 421 | 
COC[C@@H]1NC(=O)c2ccccc2OCCCCCCCCCOC[C@@H](C(=O)N[C@@H](Cc2ccccc2)C(=O)[C@@]2(C)CO2)NC1=O | 460 |  |  |  | 
COC[C@@H]1NC(=O)c2cccc(OC)c2OCCCCCCOC[C@@H](C(=O)N[C@@H](Cc2ccccc2)C(=O)[C@@]2(C)CO2)NC1=O | 4 | 5 | 3 | 6 | remaining at 5 min, 100 µM [11]: < 5%
COC[C@@H]1NC(=O)c2nccn2CCCCCCCOC[C@@H](C(=O)N[C@@H](Cc2ccccc2)C(=O)[C@@]2(C)CO2)NC1=O | 37 | 5 | 2 | 5 | 
